Published values pooled from the literature.
Each line is one published result; the experiments were not run side by side.
Medium: plasma

For `CC(C)(C)c1ccc(O)c(CN(Cc2cc(C(C)(C)C)ccc2O)C2CCC(NC(N)=O)CC2)c1` (centres unmarked), the Cmax was 3620 ng/mL (male C57BL/6 mouse; intraperitoneal; 25 mg/kg; single dose).
For `CC(C)(Sc1ccncc1-c1ccc(C#N)c2ccccc12)C(=O)O`, the Vd/F was 625 L (male human; oral; 5 mg; single dose, fed, healthy volunteers).
`Cc1cc(Nc2cc(N3CCN(C)CC3)nc(/C=C/c3ccccc3)n2)n[nH]1` has a Vd/F of 907 L (human; oral; 200 mg/m²; multiple doses, patients).
`CCNCCCNC/C=C\CNCCCNCC` has a Vd of 0.56 L/kg (human; intravenous; 200 mg; patients, infusion).
With `COc1ccc([C@@H]2CN(C(=O)[C@@H](O)CO)C[C@@]2(C)[C@@H](C)O)cc1OC1CN(c2ccc(C)cn2)C1` the Vd/F was 46.4 L (human; oral; 5 mg; single dose, healthy volunteers).
For `CO[C@H]1CC[C@H](N2C(=O)CNc3ncc(-c4ccc(C(C)(C)O)nc4)nc32)CC1`, the Vd/F was 186 L (human; oral; 45 mg; patients).
For `COc1cc(C(=O)NC2CCN(C)CC2)c(F)cc1Nc1ncc(C(F)(F)F)c(Oc2cccc3c2C(=O)N(C)C3)n1`, the Vd/F was 520 L (human; oral; 25 mg; multiple doses, once daily, patients).
`C[C@@]1(c2cc(NC(=O)c3ccc(C#N)cn3)ccc2F)C=CSC(N)=N1` has a Vd/F of 210 L (human; oral; 10 mg; single dose).
